In ChEMBL document CHEMBL1687909, “Design, synthesis, and biological evaluation of new cinnamic derivatives as antituberculosis agents” (J Med Chem, 2011):
Values after ≈ are worked out from the molar mass of the structure shown. Active and inactive are the calls of the source. The rule behind the calls is not given here.

How the values were obtained:
[1] = system: Mycobacterium tuberculosis; assay: Antimycobacterial activity against Mycobacterium tuberculosis assessed as inhibition of mycolic acid biosynthesis by TLC; assay type: functional, organism-based
In short: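 Cells saponified in 40% KOH/methoxyethanol overnight at 100 °C, acidified with H2SO4, lipids ether-extracted, fatty acids methylated; methyl esters resolved by silica TLC in dichloromethane, phosphorimaged.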

[2] = system: Mycobacterium tuberculosis; assay: Antituberculosis activity against Mycobacterium tuberculosis H37Rv after 7 days by MTT assay; assay type: functional; settings: 168 h
In short: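 Colorimetric MTT microassay: serial 2-fold dilutions from DMSO stocks in Middlebrook 7H9 broth, bacterial suspension in 7H9 added. After 6 days, MTT (1 mg/mL) added; 1 day later solubilization buffer, OD 570 nm. MIC = lowest concentration inhibiting growth, untreated bacilli as growth control.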

[3] = Selectivity index, ratio of IC50 for human THP1 cells to MIC for Mycobacterium tuberculosis H37Rv; assay type: functional, THP-1
THP-1 = assay: Cytotoxicity against human THP1 cells after 72 hrs by MTT assay; assay type: cell-based; settings: THP-1, 72 h
[4] = system: Mycobacterium tuberculosis; assay: Selectivity ratio of MIC for isoniazid to compound for Mycobacterium tuberculosis MYC5165; assay type: functional
[5] = system: Mycobacterium tuberculosis; assay: Selectivity ratio of MIC for isoniazid to compound for Mycobacterium tuberculosis 1400; assay type: functional

Question: For `O=C(/C=C/c1ccc(OCC(F)(F)F)cc1)NNC(=O)c1ccncc1`, which inhibition [1] is on record?
Answer: Active

Question: And the MIC [2]?
Answer: 2.2 µM (≈ 0.804 µg/mL)

Question: For `CCOc1ccc(/C=C/C(=O)N/N=c2/[nH]ncc3ccccc23)cc1`, which MIC [2] is on record?
Answer: 12 µM (≈ 4.01 µg/mL)

Question: For `CC(C)=CCC/C(C)=C/COc1ccc(C2CC2c2nnc3c4ccccc4cnn23)cc1` (racemic), which MIC [2] is on record?
Answer: 28 µM (≈ 12.3 µg/mL)

Question: For `CC(C)=CCC/C(C)=C/COc1ccc(/C=C/C(=O)NNC(=O)c2ccncc2)cc1`, which “Selectivity Index” value [3] is on record?
Answer: 22

Question: What about the inhibition [1] of the same molecule?
Answer: Active

Question: And the IC50 (THP-1)?
Answer: 43 µM

Question: And the MIC [2]?
Answer: 1.9 µM (≈ 0.797 µg/mL)

Question: For `COc1ccc(/C=C/C(=O)N[C@@H]2CONC2=O)cc1`, which MIC [2] is on record?
Answer: 950 µM (≈ 249 µg/mL)

Question: For `O=C(/C=C/c1ccc(OC(F)(F)F)cc1)NNC(=O)c1ccncc1`, which inhibition [1] is on record?
Answer: Active

Question: What about the MIC [2] of the same molecule?
Answer: 1.1 µM (≈ 0.386 µg/mL)

Question: For `FC(F)(F)Oc1ccc(C2CC2c2nnc3c4ccccc4cnn23)cc1` (racemic), which MIC [2] is on record?
Answer: 170 µM (≈ 63 µg/mL)

Question: Which MIC [2] does the source give for `O=C(/C=C/c1ccc(OC(F)(F)F)cc1)N/N=c1/[nH]ncc2ccccc12` here?
Answer: 21 µM (≈ 7.86 µg/mL)

Question: For `CC(C)=CCOc1ccc(/C=C/C(=O)N/N=c2/[nH]ncc3ccccc23)cc1`, which “Selectivity Index” value [3] is on record?
Answer: 1

Question: And the IC50 (THP-1)?
Answer: 26 µM

Question: What about the MIC [2] of the same molecule?
Answer: 21 µM (≈ 7.86 µg/mL)

Question: For `CCOc1ccc(C2CC2c2nnc3c4ccccc4cnn23)cc1` (racemic), which MIC [2] is on record?
Answer: 378 µM (≈ 125 µg/mL)

Question: Which MIC [2] does the source give for `COc1ccc(C2CC2c2nnc3c4ccccc4cnn23)cc1` (racemic) here?
Answer: 395 µM (≈ 125 µg/mL)

Question: Which “Selectivity Index” value [3] does the source give for `CC(C)=CCOc1ccc(/C=C/C(=O)NNC(=O)c2ccncc2)cc1` here?
Answer: 111

Question: What about the inhibition [1] of the same molecule?
Answer: Active

Question: What about the IC50 (THP-1) of the same molecule?
Answer: 256 µM

Question: And the MIC [2]?
Answer: 2.3 µM (≈ 0.808 µg/mL)

Question: Which “Selectivity Index” value [3] does the source give for `COc1ccc(/C=C/C(=O)N/N=c2/[nH]ncc3ccccc23)cc1` here?
Answer: 8

Question: And the IC50 (THP-1)?
Answer: 437 µM

Question: And the MIC [2]?
Answer: 50 µM (≈ 16 µg/mL)

Question: With `NNC(=O)c1ccncc1` [ISONIAZID] as the molecule, how does the “Selectivity Index” value [3] read?
Answer: >6081

Question: What about the IC50 (THP-1) of the same molecule?
Answer: > 3650 µM

Question: What about the MIC [2] of the same molecule?
Answer: 0.6 µM (≈ 0.0823 µg/mL)

Question: For `O=C(/C=C/c1ccc(OCC(F)(F)F)cc1)N/N=c1/[nH]ncc2ccccc12`, which MIC [2] is on record?
Answer: 20 µM (≈ 7.77 µg/mL)

Question: With `FC(F)(F)COc1ccc(C2CC2c2nnc3c4ccccc4cnn23)cc1` (racemic) as the molecule, how does the MIC [2] read?
Answer: 1300 µM (≈ 500 µg/mL)

Question: For `CC(C)=CCOc1ccc(/C=C/c2nnc3c4ccccc4cnn23)cc1`, which “Selectivity Index” value [3] is on record?
Answer: 320

Question: And the Ratio [4]?
Answer: 1800

Question: And the Ratio [5]?
Answer: 100

Question: What about the IC50 (THP-1) of the same molecule?
Answer: 449 µM

Question: What about the MIC [2] of the same molecule?
Answer: 1.4 µM (≈ 0.499 µg/mL)

Question: What does the source list for `CCOc1ccc(/C=C/C(=O)NNC(=O)c2ccncc2)cc1`?
Answer: inhibition [1]: Active; MIC [2]: 1.3 µM (≈ 0.405 µg/mL)

Question: With `COc1ccc(/C=C/C(=O)NNC(=O)c2ccncc2)cc1` as the molecule, how does the “Selectivity Index” value [3] read?
Answer: 560

Question: And the inhibition [1]?
Answer: Active

Question: And the IC50 (THP-1)?
Answer: 168 µM

Question: What about the MIC [2] of the same molecule?
Answer: 0.3 µM (≈ 0.0892 µg/mL)

Question: Which MIC [2] does the source give for `CC(C)=CCOc1ccc(C2CC2c2nnc3c4ccccc4cnn23)cc1` (racemic) here?
Answer: 21 µM (≈ 7.78 µg/mL)

Question: For `FC(F)(F)Oc1ccc(/C=C/c2nnc3c4ccccc4cnn23)cc1`, which MIC [2] is on record?
Answer: 702 µM (≈ 250 µg/mL)

Question: Which “Selectivity Index” value [3] does the source give for `CC(C)=CCC/C(C)=C/COc1ccc(/C=C/c2nnc3c4ccccc4cnn23)cc1` here?
Answer: 13

Question: What about the IC50 (THP-1) of the same molecule?
Answer: 259 µM

Question: What about the MIC [2] of the same molecule?
Answer: 19 µM (≈ 8.07 µg/mL)

Question: Which “Selectivity Index” value [3] does the source give for `COc1ccc(/C=C/c2nnc3c4ccccc4cnn23)cc1` here?
Answer: 13

Question: What about the IC50 (THP-1) of the same molecule?
Answer: 695 µM

Question: What about the MIC [2] of the same molecule?
Answer: 53 µM (≈ 16 µg/mL)

Question: For `CC(C)=CCC/C(C)=C/COc1ccc(/C=C/C(=O)N/N=c2/[nH]ncc3ccccc23)cc1`, which “Selectivity Index” value [3] is on record?
Answer: 0.8

Question: What about the IC50 (THP-1) of the same molecule?
Answer: 56 µM

Question: And the MIC [2]?
Answer: 72 µM (≈ 31.9 µg/mL)

Question: With `FC(F)(F)COc1ccc(/C=C/c2nnc3c4ccccc4cnn23)cc1` as the molecule, how does the MIC [2] read?
Answer: 170 µM (≈ 63 µg/mL)

Question: Which MIC [2] does the source give for `CCOc1ccc(/C=C/c2nnc3c4ccccc4cnn23)cc1` here?
Answer: 39 µM (≈ 12.3 µg/mL)
